Reference: ChEMBL document CHEMBL4270642, “Boronic ester-linked macrocyclic lipopeptides as serine protease inhibitors targeting Escherichia coli type I signal peptidase” (Eur J Med Chem, 2018)
Values after ≈ are worked out from the molar mass of the structure shown.

What was measured:
[1] = Hemolytic activity in human RBC at 100 uM after 45 mins by spectrophotometric method relative to control; type: ADME, cell-based, Erythrocyte; details: red blood cells (erythrocytes), read-out: Activity
Procedure, shortened: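 Heparinized human blood; red cells washed three times in Tyrode buffer pH 7.4. Compound at 100 µM final with 1% DMSO and 50% RBC, shaken (250 rpm) 45 min at 37 °C. Cells pelleted (1000 × g, 10 min); supernatant haemoglobin at 540 nm. Percent lysis relative to buffer-only and 2% Triton X-100 controls.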

[2] = biological target: Signal peptidase I (Escherichia coli K-12, UniProt P00803); test: Inhibition of Escherichia coli type 1 signal peptidase lepB preincubated for 10 mins followed by Dabcyl-VGGTATAYGAFSRPGLE-(EDANS)-OH substrate addition measured after 2 hrs by FRET based assay
Procedure, shortened: (§1)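 EcLepB (about 50 nM estimated) preincubated 10 min with compound. Reaction started with Dabcyl/EDANS FRET peptide at 8 µM final (Km 20 µM). Fluorescence followed continuously at 535 nm, 22 °C, for 2 h. Cleavage rates plotted against inhibitor concentration; IC50 from non-linear regression of sigmoidal dose-response curves.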

[3] = test system: Escherichia coli; test: Antibacterial activity against Escherichia coli ATCC 25922 after 16 to 20 hrs by broth microdilution method; type: functional
Procedure, shortened: (§2)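 Broth microdilution in cation-adjusted Mueller-Hinton II per EUCAST/CLSI; two-fold compound series 64 down to 0.25 µg/mL final. Inoculum from fresh colonies (non-selective agar, 18-24 h, 35 ± 2 °C), adjusted to 0.5 McFarland, diluted to about 5 × 10^5 CFU/mL final. Static incubation 16-20 h at 35 ± 2 °C; MIC read visually as complete growth inhibition against medium-only wells.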

[4] = test system: Escherichia coli; test: Antibacterial activity against tolC deficient Escherichia coli CH3130 after 16 to 20 hrs by broth microdilution method; type: functional; procedure, shortened: as §2
[5] = test system: Escherichia coli; test: Antibacterial activity against Escherichia coli D22 CGSG 5163 harboring Ips mutant after 16 to 20 hrs by broth microdilution method; type: functional
Procedure, shortened: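 Broth microdilution in cation-adjusted Mueller-Hinton II broth, following EUCAST and CLSI guidelines. Two-fold series at final concentrations 64 down to 0.25 µg/mL, with medium-only and growth controls. Inoculum from fresh colonies (18-24 h, 35 °C ± 2 °C) adjusted to 0.5 McFarland, final ≈5 × 10^5 CFU/mL. Plates incubated unshaken 16-20 h at 35 °C ± 2 °C. MIC read visually as complete inhibition of growth.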

[6] = test system: Pseudomonas aeruginosa; test: Antibacterial activity against Pseudomonas aeruginosa PAO1 after 16 to 20 hrs by broth microdilution method; type: functional; procedure, shortened: as §2
[7] = test system: Pseudomonas aeruginosa; test: Antibacterial activity against efflux defective Pseudomonas aeruginosa PAO750 after 16 to 20 hrs by broth microdilution method; type: functional; procedure, shortened: as §2
[8] = test system: Klebsiella pneumoniae; test: Antibacterial activity against Klebsiella pneumoniae ATCC 13883 after 16 to 20 hrs by broth microdilution method; type: functional; procedure, shortened: as §2
[9] = test system: HepG2; test: Cytotoxicity against human HepG2 cells after 72 hrs by FMSA; type: cell-based; details: HepG2, 72 h
Procedure, shortened: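 HepG2 (ATCC) grown in EMEM with 10% FBS, pen/strep, 2 mM L-glutamine, used up to 20 passages. Seeded at 1000 cells/well, cultured overnight, then dosed acoustically from DMSO stocks. Eight two-fold dilutions in duplicate from top 64 or 32 µM; 72 h at 37 °C, 5% CO2. Fluorescein diacetate hydrolysis read at ex 485/em 530 nm; IC50 by non-linear regression.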

[10] = test system: Acinetobacter baumannii; test: Antibacterial activity against Acinetobacter baumannii ATCC 19606 after 16 to 20 hrs by broth microdilution method; type: functional; details: ATCC 19606 = CIP 70.34 = JCM 6841; procedure, shortened: as §2
[11] = test system: Staphylococcus aureus; test: Antibacterial activity against Staphylococcus aureus ATCC 29213 after 16 to 20 hrs by broth microdilution method; type: functional; procedure, shortened: as §2
[12] = biological target: Signal peptidase I (Escherichia coli K-12) (UniProt P00803); test: Inhibition of Escherichia coli type 1 signal peptidase lepB assessed as residual activity at 10 uM preincubated for 10 mins followed by Dabcyl-VGGTATAYGAFSRPGLE-(EDANS)-OH substrate addition measured after 2 hrs by FRET based assay (reference value: 100%); procedure, shortened: as §1
[13] = biological target: Signal peptidase I (Escherichia coli K-12) (UniProt P00803); test: Inhibition of Escherichia coli type 1 signal peptidase lepB assessed as residual activity at 5 uM preincubated for 10 mins followed by Dabcyl-VGGTATAYGAFSRPGLE-(EDANS)-OH substrate addition measured after 2 hrs by FRET based assay (reference value: 100%); procedure, shortened: as §1
[14] = biological target: Signal peptidase I (Escherichia coli K-12) (UniProt P00803); test: Inhibition of Escherichia coli type 1 signal peptidase lepB assessed as residual activity at 2.5 uM preincubated for 10 mins followed by Dabcyl-VGGTATAYGAFSRPGLE-(EDANS)-OH substrate addition measured after 2 hrs by FRET based assay (reference value: 100%); procedure, shortened: as §1
[15] = biological target: Signal peptidase I (Escherichia coli K-12) (UniProt P00803); test: Inhibition of Escherichia coli type 1 signal peptidase lepB assessed as residual activity at 1.25 uM preincubated for 10 mins followed by Dabcyl-VGGTATAYGAFSRPGLE-(EDANS)-OH substrate addition measured after 2 hrs by FRET based assay (reference value: 100%); procedure, shortened: as §1
[16] = biological target: Signal peptidase I (Escherichia coli K-12) (UniProt P00803); test: Inhibition of Escherichia coli type 1 signal peptidase lepB assessed as residual activity at 0.625 uM preincubated for 10 mins followed by Dabcyl-VGGTATAYGAFSRPGLE-(EDANS)-OH substrate addition measured after 2 hrs by FRET based assay (reference value: 100%); procedure, shortened: as §1
[17] = biological target: Signal peptidase I (Escherichia coli K-12) (UniProt P00803); test: Inhibition of Escherichia coli type 1 signal peptidase lepB assessed as residual activity at 0.3125 uM preincubated for 10 mins followed by Dabcyl-VGGTATAYGAFSRPGLE-(EDANS)-OH substrate addition measured after 2 hrs by FRET based assay (reference value: 100%); procedure, shortened: as §1
[18] = biological target: Signal peptidase I (Escherichia coli K-12) (UniProt P00803); test: Inhibition of Escherichia coli type 1 signal peptidase lepB assessed as residual activity at 0.1563 uM preincubated for 10 mins followed by Dabcyl-VGGTATAYGAFSRPGLE-(EDANS)-OH substrate addition measured after 2 hrs by FRET based assay (reference value: 100%); procedure, shortened: as §1
[19] = biological target: Signal peptidase I (Escherichia coli K-12) (UniProt P00803); test: Inhibition of Escherichia coli type 1 signal peptidase lepB assessed as residual activity at 0.0781 uM preincubated for 10 mins followed by Dabcyl-VGGTATAYGAFSRPGLE-(EDANS)-OH substrate addition measured after 2 hrs by FRET based assay (reference value: 100%); procedure, shortened: as §1
[20] = biological target: Signal peptidase I (Escherichia coli K-12) (UniProt P00803); test: Inhibition of Escherichia coli type 1 signal peptidase lepB assessed as residual activity at 0.0391 uM preincubated for 10 mins followed by Dabcyl-VGGTATAYGAFSRPGLE-(EDANS)-OH substrate addition measured after 2 hrs by FRET based assay (reference value: 100%); procedure, shortened: as §1
[21] = biological target: Signal peptidase I (Escherichia coli K-12) (UniProt P00803); test: Inhibition of Escherichia coli type 1 signal peptidase lepB assessed as residual activity at 0.0195 uM preincubated for 10 mins followed by Dabcyl-VGGTATAYGAFSRPGLE-(EDANS)-OH substrate addition measured after 2 hrs by FRET based assay (reference value: 100%); procedure, shortened: as §1
[22] = biological target: Signal peptidase I (Escherichia coli K-12) (UniProt P00803); test: Inhibition of Escherichia coli type 1 signal peptidase lepB assessed as residual activity at 0.0098 uM preincubated for 10 mins followed by Dabcyl-VGGTATAYGAFSRPGLE-(EDANS)-OH substrate addition measured after 2 hrs by FRET based assay (reference value: 100%); procedure, shortened: as §1
[23] = biological target: Signal peptidase I (Escherichia coli K-12) (UniProt P00803); test: Inhibition of Escherichia coli type 1 signal peptidase lepB assessed as residual activity at 0.0049 uM preincubated for 10 mins followed by Dabcyl-VGGTATAYGAFSRPGLE-(EDANS)-OH substrate addition measured after 2 hrs by FRET based assay (reference value: 100%); procedure, shortened: as §1
[24] = biological target: Signal peptidase I (Escherichia coli K-12) (UniProt P00803); test: Inhibition of Escherichia coli type 1 signal peptidase lepB assessed as residual activity at 0.0024 uM preincubated for 10 mins followed by Dabcyl-VGGTATAYGAFSRPGLE-(EDANS)-OH substrate addition measured after 2 hrs by FRET based assay (reference value: 100%); procedure, shortened: as §1
[25] = biological target: Signal peptidase I (Escherichia coli K-12) (UniProt P00803); test: Inhibition of Escherichia coli type 1 signal peptidase lepB assessed as residual activity at 0.0012 uM preincubated for 10 mins followed by Dabcyl-VGGTATAYGAFSRPGLE-(EDANS)-OH substrate addition measured after 2 hrs by FRET based assay (reference value: 100%); procedure, shortened: as §1
[26] = biological target: Signal peptidase I (Escherichia coli K-12) (UniProt P00803); test: Inhibition of Escherichia coli type 1 signal peptidase lepB assessed as residual activity at 0.0006 uM preincubated for 10 mins followed by Dabcyl-VGGTATAYGAFSRPGLE-(EDANS)-OH substrate addition measured after 2 hrs by FRET based assay (reference value: 100%); procedure, shortened: as §1

Chain of Signal peptidase I (P00803 whole entry): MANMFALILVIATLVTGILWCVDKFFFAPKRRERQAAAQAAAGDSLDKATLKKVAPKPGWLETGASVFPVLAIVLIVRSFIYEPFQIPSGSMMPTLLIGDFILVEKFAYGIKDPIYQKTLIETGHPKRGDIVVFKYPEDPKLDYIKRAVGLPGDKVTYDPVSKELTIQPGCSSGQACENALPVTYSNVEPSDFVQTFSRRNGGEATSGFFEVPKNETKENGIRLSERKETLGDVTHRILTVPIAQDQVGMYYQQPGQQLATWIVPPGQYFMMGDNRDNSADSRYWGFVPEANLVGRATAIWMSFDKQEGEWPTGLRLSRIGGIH
Chain of Signal peptidase I (Escherichia coli K-12) (P00803 whole entry): as above

SMILES | hemolysis at 0.75 h, 100 µM [1] [%] | IC50 [2] [nM] | MIC [3] [µg/mL] | MIC [4] [µg/mL] | MIC [5] [µg/mL] | MIC [6] [µg/mL] | MIC [7] [µg/mL] | MIC [8] [µg/mL] | IC50 [9] [nM] | MIC [10] [µg/mL] | MIC [11] [µg/mL] | Activity [12] [%] | Activity [13] [%] | Activity [14] [%] | Activity [15] [%] | Activity [16] [%] | Activity [17] [%] | Activity [18] [%] | Activity [19] [%] | Activity [20] [%] | further results
CCCCCCc1ccc(-c2ccc(C(=O)N[C@@H](CCCNC(=N)N)C(=O)N[C@H](C(=O)N[C@@H](C)C(=O)N[C@H]3Cc4cn(nn4)CCCN4C[C@@H]5OB(O[C@@H]5C4)[C@H](C)NC3=O)[C@@H](C)O)cc2)cc1 | 21 | 41 | 16 (≈ 17.3 µM) | 4 (≈ 4.32 µM) | 8 (≈ 8.63 µM) | > 64 | 32 (≈ 34.5 µM) | 16 (≈ 17.3 µM) | 2400 | 16 (≈ 17.3 µM) | 16 (≈ 17.3 µM) | 22.9 | 27.7 | 32.8 | 35.7 | 36 | 39.1 | 41.7 | 46.5 | 76.8 | Activity [21]: 97.2%; Activity [22]: 101%; Activity [23]: 105%; Activity [24]: 102%; Activity [25]: 106%; Activity [26]: 108%
C[C@@H]1NC(=O)[C@@H](NC(=O)[C@H](C)NC(=O)[C@@H](NC(=O)[C@H](CCCN)NC(=O)c2ccc(-c3ccccc3)cc2)[C@@H](C)O)Cc2cn(nn2)CCO[C@@H]2C[C@@H]3OB1O[C@@H]3C2 | 0.2 | 72 | > 64 | > 64 | > 64 | > 64 | > 64 | > 64 | > 64000 | > 64 | > 64 | 7.2 | 9.7 | 9.9 | 10.6 | 11.8 | 12 | 26.4 | 48.6 | 68.9 | Activity [21]: 83.8%; Activity [22]: 88.3%; Activity [23]: 84.9%; Activity [24]: 94.6%; Activity [25]: 100%
CCCCCCC#Cc1cncc(C(=O)N[C@@H](CCCN)C(=O)N[C@H](C(=O)N[C@@H](C)C(=O)N[C@H]2Cc3cn(nn3)CCO[C@@H]3C[C@@H]4OB(O[C@@H]4C3)[C@H](C)NC2=O)[C@@H](C)O)c1 | 0.01 | 41 | > 64 | 64 (≈ 76.7 µM) | > 64 | > 64 | > 64 | > 64 | > 64000 | > 64 | 32 (≈ 38.3 µM) | -1.2 | 2.3 | 8.2 | 7.9 | 13 | 13.4 | 10.6 | 26.8 | 53.7 | Activity [21]: 75.2%; Activity [22]: 82.7%; Activity [23]: 91%; Activity [24]: 93.6%; Activity [25]: 106%
